In the library only some 1.1% were active in any assay of this set; here they are far more common.
Keap1 Nrf2 FP = Keap1-Nrf2 (human) interaction inhibition. 340,000 compounds, 0.15% hits. Q14145. Keap1 Kelch-Nrf2 peptide fluorescence polarization, 1536-well. AID 504523. inhibition, % at 9.4 µM; in the data active = inhibition above about 12%;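 note: human Keap1 Kelch domain with fluorescein labeled Nrf2 9mer peptide probe; higher means more block of Keap1 binding to Nrf2 peptide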
Target sequence (Q14145 whole entry, looked up, the tested form may be a part): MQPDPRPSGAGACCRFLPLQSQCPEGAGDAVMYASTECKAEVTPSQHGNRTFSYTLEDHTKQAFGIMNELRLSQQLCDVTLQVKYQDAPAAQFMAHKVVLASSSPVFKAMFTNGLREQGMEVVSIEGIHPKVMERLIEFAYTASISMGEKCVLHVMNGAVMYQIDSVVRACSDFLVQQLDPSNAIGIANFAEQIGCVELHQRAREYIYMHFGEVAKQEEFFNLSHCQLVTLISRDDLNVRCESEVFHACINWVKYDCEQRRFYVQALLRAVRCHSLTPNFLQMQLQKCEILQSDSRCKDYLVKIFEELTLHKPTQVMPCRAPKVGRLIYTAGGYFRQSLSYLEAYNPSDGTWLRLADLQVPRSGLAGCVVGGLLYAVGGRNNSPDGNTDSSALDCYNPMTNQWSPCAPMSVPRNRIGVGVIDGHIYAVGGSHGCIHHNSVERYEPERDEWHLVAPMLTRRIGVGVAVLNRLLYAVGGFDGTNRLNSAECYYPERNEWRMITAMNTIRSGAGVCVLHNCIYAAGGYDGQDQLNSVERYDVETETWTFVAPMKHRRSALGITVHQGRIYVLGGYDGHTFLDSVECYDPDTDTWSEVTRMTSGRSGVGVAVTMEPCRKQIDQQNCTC
CAL PDZ FP-1 = blocks peptide binding to human CAL PDZ domain; Q9HD26; purified CAL PDZ, TMR-peptide fluorescence polarization, 1 h; inhibition, % at 20 µM; 330,000 compounds, 0.02% hits;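 active = highest replicate inhibition of at least 40%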
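material = purified tagged CAL PDZ domain construct (CerCALP) | compound dosing = 20 µM, one dose | times = 1 h at RT | measured by = fluorescence polarization from S- and P-plane intensities, G-factor corrected | read-out = inhibition from polarization loss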
CAL PDZ FP-2 = blocks peptide binding to the human CAL PDZ domain; Q9HD26; purified CAL PDZ, TMR-peptide fluorescence polarization, 1 h; inhibition, % at 24.9 µM; 300,000 compounds, 0.92% hits; AID 602252;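 active = mean inhibition of at least 30% with at least half of replicates also reaching 30%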
miR122 inh = miR-122 inhibition in Huh7 cells | Huh7 miR-122 Renilla luciferase sensor, 48 h; neutral wells = 0, positive control = 100 | activation (reporter increase), % at 12.5 µM | 340,000 compounds, 0.3% hits;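 active = mean replicate activation score at least 90 and every replicate individually at or above 90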;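 note: higher luciferase means less miR-122 activity so hits act as miR-122 inhibitors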
C-LANA FP = inhibitors of KSHV LANA C-terminal domain DNA binding; inhibition, % at 9 µM; MBP-C-LANA/FAM-LBS DNA binding, fluorescence polarization; 340,000 compounds, 0.078% hits;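 active = highest replicate inhibition at or above 60% at 9 µM, even if other replicates fall short; inactive = all replicates below 60% inhibition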
Numbers stand for hits.

Screening C/C=C/c1cnc2c(c1)C(=O)N([C@H](C)CO)C[C@@H](C)[C@@H](CN(C)C(=O)Nc1ccc(OC)cc1)O2 returned miR122 inh inactive.
`CCC(=O)Nc1ccc2c(c1)OC[C@H](C)N(C(=O)C1CC1)C[C@@H](C)[C@H](OC)CN(C)C2=O` gave miR122 inh inactive.
For CCC(=O)c1ccc(N2CCCCC2)c(F)c1 the results were Keap1 Nrf2 FP inactive, CAL PDZ FP-1 inactive, CAL PDZ FP-2 161 and C-LANA FP inactive.
Screening O=C(O)c1ccc(N/N=C/c2cc(Br)cs2)cc1 returned Keap1 Nrf2 FP inactive, CAL PDZ FP-1 inactive, CAL PDZ FP-2 35.7, miR122 inh inactive and C-LANA FP inactive.
Screening Cc1cccnc1NC(=O)CNC(=O)C1CCCCC1 returned Keap1 Nrf2 FP inactive, CAL PDZ FP-1 inactive, CAL PDZ FP-2 36, miR122 inh inactive and C-LANA FP inactive.
CCOC(=O)C1(Cc2ccc(Cl)cc2)CCN(C(=O)CCc2cnccn2)CC1 was read as Keap1 Nrf2 FP inactive, CAL PDZ FP-1 inactive, CAL PDZ FP-2 inactive, miR122 inh inactive and C-LANA FP inactive.
`COc1ccc(Cl)cc1N(CC(=O)N1CCCC1)S(=O)(=O)c1ccc(C)cc1` gave Keap1 Nrf2 FP inactive, CAL PDZ FP-1 inactive, miR122 inh 140.9 and C-LANA FP inactive.
Screening Cc1cc(F)ccc1NCc1ccc([N+](=O)[O-])cc1 returned Keap1 Nrf2 FP inactive, CAL PDZ FP-1 inactive, CAL PDZ FP-2 46 and C-LANA FP inactive.
C=C1c2cccc(O)c2C(=O)C2C(=O)[C@]3(O)C(=O)C(C(N)=O)C(=O)[C@@H](N(C)C)[C@@H]3[C@@H](O)[C@H]12 (some centres not stated) was read as Keap1 Nrf2 FP 12, CAL PDZ FP-1 inactive, CAL PDZ FP-2 inactive, miR122 inh inactive and C-LANA FP 126.
`CCOC(=O)c1ccc(S(=O)(=O)NC2CCCCCCC2)n1C` gave Keap1 Nrf2 FP inactive, CAL PDZ FP-1 inactive, CAL PDZ FP-2 inactive, miR122 inh 128 and C-LANA FP inactive.
`C=CCSc1nnc(NC(=O)CCNC(=O)c2ccccc2Cl)s1` gave miR122 inh inactive.
COc1ccc(NN=Nc2ccc([N+](=O)[O-])cc2)cc1 was read as Keap1 Nrf2 FP inactive, CAL PDZ FP-1 inactive, CAL PDZ FP-2 42, miR122 inh inactive and C-LANA FP inactive.
O=C(CNS(=O)(=O)c1ccc([N+](=O)[O-])cc1)N/N=C\c1ccc(O)cc1 was read as Keap1 Nrf2 FP inactive, CAL PDZ FP-1 inactive, CAL PDZ FP-2 inactive and miR122 inh inactive.
For CCC(=O)Nc1ccc2c(c1)OC[C@H](C)N(C(=O)CC)C[C@@H](C)[C@H](OC)CN(C)C2=O the results were miR122 inh inactive.
For CCn1c(SCC(=O)Nc2ccc(OC)c(OC)c2)nnc1-c1cccs1 the results were Keap1 Nrf2 FP inactive, CAL PDZ FP-1 inactive, CAL PDZ FP-2 inactive, miR122 inh inactive and C-LANA FP inactive.
CCOc1ccccc1N(CC(=O)Nc1cccnc1)S(=O)(=O)c1ccc(C)cc1 was read as Keap1 Nrf2 FP inactive, CAL PDZ FP-1 inactive, CAL PDZ FP-2 inactive, miR122 inh 128 and C-LANA FP inactive.
Screening C=CCn1c(SCC(=O)NC2CC2)nnc1-c1ccccn1 returned Keap1 Nrf2 FP inactive, CAL PDZ FP-1 inactive, CAL PDZ FP-2 inactive, miR122 inh inactive and C-LANA FP inactive.
CCn1c(CCNC(=O)c2ccc(OC)cc2)nnc1SCC(=O)Nc1ccccc1F was read as Keap1 Nrf2 FP inactive, CAL PDZ FP-1 inactive, CAL PDZ FP-2 inactive, miR122 inh 120 and C-LANA FP inactive.
`O=C(Cn1nc(-c2ccccc2)c2ccccc2c1=O)Nc1ccc(O)cc1` gave Keap1 Nrf2 FP inactive, CAL PDZ FP-1 inactive, CAL PDZ FP-2 inactive, miR122 inh inactive and C-LANA FP inactive.
For Cc1cc(=O)n2nc(N3CCC(C(=O)NCCc4ccc(Cl)cc4)CC3)sc2n1 the results were Keap1 Nrf2 FP inactive, CAL PDZ FP-1 inactive, CAL PDZ FP-2 68.3, miR122 inh inactive and C-LANA FP inactive.
Screening C[C@@H]1CCCCO[C@@H](CN(C)Cc2ccc3c(c2)OCO3)[C@H](C)CN([C@H](C)CO)C(=O)c2cc(N(C)C)ccc2O1 returned miR122 inh inactive.
For Cc1cc(S(=O)(=O)NC2CCN(Cc3ccccc3)CC2)c(C)cc1Cl the results were Keap1 Nrf2 FP inactive, CAL PDZ FP-1 inactive and C-LANA FP 82.2.
`Cc1cc(C)c(C)c(S(=O)(=O)NC2CCN(Cc3ccccc3)CC2)c1C` gave Keap1 Nrf2 FP inactive, CAL PDZ FP-1 inactive, miR122 inh 216.3 and C-LANA FP inactive.
